From PMC7080202 (Medicinal Chemistry Research, 2013)
Like-named read-outs stand apart in the source and are kept apart here.

Experiments:
[1] = test system: Herpes simplex virus-1 (KOS); test: microbe, parasite or virus in culture; assay type: cell-based, herpes simplex virus type 1; conditions: read-out: EC50 Herpes simplex virus-1 (KOS)
[2] = test system: Herpes simplex virus-2 (G); test: microbe, parasite or virus in culture; assay type: cell-based, herpes simplex virus type 2; conditions: read-out: EC50 Herpes simplex virus-2 (G)
Vaccinia virus = test: microbe, parasite or virus in culture; assay type: cell-based; conditions: read-out: EC50 Vaccinia virus
[3] = test system: Vesicular stomatitis virus; test: microbe, parasite or virus in culture; assay type: cell-based; conditions: read-out: EC50 Vesicular stomatitis virus
[4] = test system: Herpes simplex virus-1TK-KOS ACV^r; test: microbe, parasite or virus in culture; assay type: cell-based, herpes simplex virus type 1; conditions: read-out: EC50 Herpes simplex virus-1TK-KOS ACV^r
Feline corona virus = test: Antiviral CPE assay, feline corona virus in CRFK cells; assay type: cell-based, feline coronavirus (FIPV); conditions: read-out: EC50 Feline corona virus; CRFK cell culture
Feline herpes virus = test: Antiviral CPE assay, feline herpes virus in CRFK cells; assay type: cell-based; conditions: read-out: EC50 Feline herpes virus
[5] = test system: Vesicular stomatitis virus; assay type: cell-based; conditions: read-out: Antiviral activity EC50 Vesicular stomatitis virus
Coxsackie virus B4 [6] = test: microbe, parasite or virus in culture; assay type: cell-based; conditions: read-out: Antiviral activity EC50 Coxsackie virus B4
Para-influenza-3 virus = test: organism not typed; assay type: cell-based, parainfluenza-3 virus; conditions: read-out: Antiviral activity EC50 Para-influenza-3 virus
Reovirus-1 = test: organism not typed; assay type: cell-based; conditions: read-out: Antiviral activity EC50 Reovirus-1
Sindbis virus = test: microbe, parasite or virus in culture; assay type: cell-based; conditions: read-out: Antiviral activity EC50 Sindbis virus
Coxsackie virus B4 [7] = test: microbe, parasite or virus in culture; assay type: cell-based; conditions: read-out: Antiviral activity EC50 Coxsackie virus B4; remark: listed apart in the source
Punta Toro virus = test: microbe, parasite or virus in culture; assay type: cell-based; conditions: read-out: Antiviral activity EC50 Punta Toro virus
Influenza A H1N1 subtype = test: Anti-influenza virus activity, influenza A H1N1 in MDCK cells; assay type: cell-based, influenza A virus A/Puerto Rico/8/34 (H1N1); conditions: for EC50: read-out: Antiviral EC50 Influenza A H1N1 subtype MTS, MDCK cells, MTS; for anti-influenza activity (in words): H1N1, H3N2 and influenza B, below the non-toxic concentration of 100 µM
Influenza A H3N2 subtype = test: Anti-influenza virus activity, influenza A H3N2 in MDCK cells; assay type: cell-based, influenza A virus A/Hong Kong/7/87 (H3N2); conditions: read-out: Antiviral EC50 Influenza A H3N2 subtype MTS
Influenza B = test: Anti-influenza virus activity, influenza B in MDCK cells; assay type: cell-based, influenza B virus B/Hong Kong/5/72
[8] = test system: Human embryonic lung cell cultures; test: Cytotoxicity; assay type: cell-based
How it was run: (§1)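 Cell cultures incubated with varying concentrations of test compound, then examined by microscopy. MCC is the lowest concentration that causes a microscopically detectable alteration of normal cell morphology. HEL, Vero and HeLa lines were monitored regularly for mycoplasma and found free of it.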

[9] = test system: Crandell-Rees feline kidney cells; test: Cytotoxicity; assay type: cell-based
HeLa cell cultures = test: Cytotoxicity; assay type: cell-based
How it was run: as §1

Vero cell cultures = test: Cytotoxicity; assay type: cell-based
How it was run: as §1

MDCK cells = conditions: for Cytotoxicity Minimum cytotoxic concentration: microscopically detectable alteration of normal cell morphology; for CC50: read-out: Cytotoxicity CC50, MTS assay
[10] = test system: Cytomegalovirus AD-169 strain; assay type: cell-based, human cytomegalovirus; conditions: both strains of HCMV (AD-169 and Davis)
[11] = test system: Cytomegalovirus Davis strain; test: microbe, parasite or virus in culture; assay type: cell-based; conditions: Human betaherpesvirus 5, HEL, read-out: EC50 Cytomegalovirus Davis strain
in vitro = conditions: dog
[12] = read-out: Antiviral EC50 Influenza B MTS, MDCK cells, MTS

Molecule	EC50 ([1]; HEL cell culture) [µM]	EC50 ([2]; HEL cell culture) [µM]	EC50 (Vaccinia virus) [µM]	EC50 [3] [µM]	EC50 ([4]; HEL cell culture) [µM]	EC50 (Feline corona virus) [µM]	EC50 (Feline herpes virus; CRFK cell culture) [µM]	EC50 [5] [µM]	EC50 (Coxsackie virus B4 [6]; HeLa cell cultures) [µM]	EC50 (Para-influenza-3 virus) [µM]	EC50 (Reovirus-1; Vero cell cultures) [µM]	EC50 (Sindbis virus; Vero cell cultures) [µM]	EC50 (Coxsackie virus B4 [7]; Vero cell cultures) [µM]	EC50 (Punta Toro virus; Vero cell cultures) [µM]	EC50 (Influenza A H1N1 subtype) [µM]	Minimum cytotoxic concentration [8] [µM]	Minimum cytotoxic concentration [9] [µM]	Minimum cytotoxic concentration (HeLa cell cultures) [µM]	Minimum cytotoxic concentration (Vero cell cultures) [µM]	Cytotoxicity Minimum cytotoxic concentration (MDCK cells)	other results
1-({[4-(dimethylamino)phenyl]methylidene}amino)-3-{[(3Z)-2-oxo-2,3-dihydro-1H-indol-3-ylidene]amino}thiourea [4c]	> 100	> 100	> 100	> 100	> 100	> 100	> 100	> 100	> 100	> 100	> 100	> 100	> 100	> 100	> 100	≥100	>100	>100	>100	>100	EC50 (Influenza A H3N2 subtype): > 100 µM; EC50 (Influenza B; [12]): > 100 µM; CC50 (MDCK cells): > 100 µM
1-{[(3,4-Dimethoxyphenyl)methylidene]amino}-3-{[(3Z)-2-oxo-2,3-dihydro-1H-indol-3-ylidene]amino}thiourea [4f]	> 20	> 20	> 20	> 20	> 20	> 100	> 100	> 100	> 100	> 20	> 20	> 20	> 20	> 20	37 ± 25	100	100	>100	≥20	>100	anti-influenza activity (in words) (Influenza A H1N1 subtype): some activity; EC50 (Influenza A H3N2 subtype): 27 ± 7.3 µM; EC50 (Influenza B; [12]): 37 ± 8.75 µM; CC50 (MDCK cells): > 100 µM
1-{[(4-Chlorophenyl)methylidene]amino}-3-{[(3Z)-2-oxo-2,3-dihydro-1H-indol-3-ylidene]amino}thiourea [4e]	> 100	> 100	> 100	> 100	> 100	> 100	> 100	> 100	> 100	> 100	> 100	> 100	> 100	> 100	> 100	100	>100	>100	>100	>100	EC50 (Influenza A H3N2 subtype): > 100 µM; EC50 (Influenza B; [12]): > 100 µM; CC50 (MDCK cells): > 100 µM
1-{[(4-Nitrophenyl)methylidene]amino}-3-{[(3Z)-2-oxo-2,3-dihydro-1H-indol-3-ylidene]amino}thiourea [4d]	> 100	> 100	> 100	> 100	> 100	> 100	> 100	> 100	> 100	> 20	> 20	> 20	> 20	> 20	> 100	100	>100	>100	100	>100	EC50 (Influenza A H3N2 subtype): > 100 µM; EC50 (Influenza B; [12]): > 100 µM; CC50 (MDCK cells): > 100 µM
3-[(1H-indol-3-ylmethylidene)amino]-1-{[(3Z)-2-oxo-2,3-dihydro-1H-indol-3-ylidene]amino}thiourea [4a]	> 20	> 20	> 20	> 20	> 20	> 20	> 20	> 20	> 20	> 20	> 20	> 20	> 20	> 20	> 4	60	86	≥20	100	20	antiviral activity against HCMV (in words) [10]: moderate activity; EC50 (Influenza A H3N2 subtype): > 4 µM; EC50 (Influenza B; [12]): > 4 µM; CC50 (MDCK cells): 51 µM
O=C(N/N=C1\C(=O)Nc2ccc([N+](=O)[O-])cc21)N/N=C1\C(=O)Nc2ccc([N+](=O)[O-])cc21 [6d, 1,3-Bis({[(3Z)-5-nitro-2-oxo-2,3-dihydro-1H-indol-3-ylidene]amino})urea]																≥100	>100	>100	>100	>100	EC50 [11]: > 100 µM; EC50 ([1]; Human alphaherpesvirus 1, HEL): > 100 µM; EC50 ([2]; Human alphaherpesvirus 2, HEL): > 100 µM; EC50 (Vaccinia virus; Orthopoxvirus vaccinia, HEL): > 100 µM; EC50 ([3]; Vesicular stomatitis virus, HEL): > 100 µM; EC50 ([4]; Human alphaherpesvirus 1, HEL): > 100 µM; EC50 (Feline herpes virus; CRFK): > 100 µM; EC50 (Coxsackie virus B4 [6]; Enterovirus B, B4, HeLa): > 100 µM; EC50 (Para-influenza-3 virus; Vero): > 100 µM; EC50 (Reovirus-1; Vero): > 100 µM; EC50 (Sindbis virus; Sindbis virus, Vero): > 100 µM; EC50 (Coxsackie virus B4 [7]; Enterovirus B, B4, Vero): > 100 µM; EC50 (Punta Toro virus; Punta Toro virus, Vero): > 100 µM; anti-influenza activity (in words) (Influenza A H1N1 subtype): some activity; EC50 (Influenza B; Influenza B virus, MDCK, read-out: Antiviral EC50 Influenza B MTS): 38 ± 1.3 µM; EC50 (Influenza B; Influenza B virus, MDCK, read-out: Antiviral EC50 Influenza B Visual CPE score): 47 ± 2.5 µM; CC50 (in vitro): > 100 µM
